Reference: ChEMBL document CHEMBL2093137, “WHO-TDR NTD Screening”
Values after ≈ are worked out from the molar mass of the structure shown.

Tests used:
Onchocerca ochengi = assay: WHO-TDR: Onchocerciasis; assay type: functional; set-up: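 at 12.5 µM on microfilariae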
Procedure, shortened: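 Percent inhibition and IC50 describe activity against microfilariae of Onchocerca ochengi or Onchocerca lienalis, used as animal-pathogen substitutes for the human parasite. The compounds tested made up a 10,000-member diverse library from Life Chemicals.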

[1] = test system: Trypanosoma brucei brucei; assay: WHO-TDR: Human African Trypanosomiasis (HAT); assay type: functional, organism-based; details: Squib-427
Procedure, shortened: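 Values are IC50 figures for antiparasitic potency. They come from a whole-organism screen of 10,000 diverse Life Chemicals compounds against bloodstream-form Trypanosoma brucei (Squib 427 strain).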

Plasmodium falciparum K1 = assay: WHO-TDR: Malaria; assay type: functional, organism-based, Homo sapiens; details: Erythrocyte
Procedure, shortened: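 Values are IC50 figures for antiplasmodial potency. They come from a whole-organism screen of 10,000 diverse Life Chemicals compounds against Plasmodium falciparum K1 growing inside human red blood cells, run by previously published standard procedures.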

Leishmania infantum = assay: WHO-TDR: Leishmaniasis; assay type: functional, organism-based, Mus musculus; details: Macrophage
Procedure, shortened: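 Values are IC50 figures for antiparasitic potency. They come from a whole-organism screen of a 10,000-compound diverse Life Chemicals library against Leishmania infantum MHOM/MA(BE)/67 amastigotes inside murine peritoneal macrophage host cells.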

[2] = WHO-TDR: Cytotoxicity; assay type: toxicity, cell-based; details: human, MRC5 cells
Schistosoma mansoni = assay: WHO-TDR: Schistosomiasis; assay type: functional; set-up: concentration or dose not given beside the values
Procedure, shortened: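 Percent inhibition and IC50 describe activity against whole Schistosoma mansoni worms of the Puerto Rican strain, tested as larvae and/or adults. The compounds screened were a diverse set of 10,000 from Life Chemicals, filtered for drug-likeness and reactive groups. Testing followed previously published standard procedures, with a reference drug as positive control.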

Trypanosoma cruzi = assay: WHO-TDR: Chagas disease; assay type: functional, organism-based, Homo sapiens; details: MRC5
Procedure, shortened: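 Whole-organism screen of a 10,000-compound diverse library from Life Chemicals, filtered for drug-likeness and reactive groups, against intracellular amastigotes of Trypanosoma cruzi Tulahuen CL2 beta-galactosidase strain grown in MRC-5SV2 human lung fibroblast host cells. The assay followed previously published standard procedures, with a reference drug as positive control. Antiparasitic potency is reported as IC50.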

SMILES	% Inhibition (Onchocerca ochengi)	IC50 [1]	IC50 (Plasmodium falciparum K1)	IC50 (Leishmania infantum)	IC50 [2]	% Inhibition (Schistosoma mansoni)	IC50 (Trypanosoma cruzi)
O=C(Cc1cccs1)Nc1cccc(-c2ccc3nnc(-c4cccnc4)n3n2)c1	100%	3.81 µg/mL (≈ 9.24 µM)	2.67 µg/mL (≈ 6.46 µM)	> 12.4 µg/mL	4.45 µg/mL (≈ 10.8 µM)	0%	> 12.4 µg/mL
CC(=O)c1ccc(C(=O)N(Cc2cccnc2)c2nc3c(F)cc(F)cc3s2)cc1	100%	5.26 µg/mL (≈ 12.4 µM)	6.29 µg/mL (≈ 14.8 µM)	> 12.7 µg/mL	> 12.7 µg/mL	0%	1.31 µg/mL (≈ 3.09 µM)
CCOc1ccc2nc(N(Cc3cccnc3)C(=O)c3ccc(Cl)s3)sc2c1	0%	> 12.9 µg/mL	4.14 µg/mL (≈ 9.62 µM)	> 12.9 µg/mL	> 12.9 µg/mL	0%	0.397 µg/mL (≈ 0.922 µM)
Cc1ccc(SCC(=O)Nc2ccccc2-c2nc3ccccc3[nH]2)cc1	100%	> 11.2 µg/mL	> 11.2 µg/mL	> 11.2 µg/mL	> 11.2 µg/mL	0%	> 11.2 µg/mL
Cc1ccc(S(=O)(=O)CC(=O)Nc2cccc(Cl)c2)cc1	100%	> 9.71 µg/mL	> 9.71 µg/mL	> 9.71 µg/mL	> 9.71 µg/mL	0%	> 9.71 µg/mL
O=S(=O)(Nc1ccc(-c2ccc3nnc(-c4ccccn4)n3n2)cc1)c1ccccc1F	100%	> 13.4 µg/mL	5.88 µg/mL (≈ 13.2 µM)	> 13.4 µg/mL	> 13.4 µg/mL	0%	> 13.4 µg/mL
O=C(NCC(c1ccco1)N1CCN(c2ccc(F)cc2)CC1)OCc1ccccc1 (stereo not given)	100%	4.11 µg/mL (≈ 9.71 µM)	> 12.7 µg/mL	> 12.7 µg/mL	> 12.7 µg/mL	0%	3.86 µg/mL (≈ 9.13 µM)
O=C(CS(=O)(=O)c1ccc(Cl)cc1)Nc1nc(-c2ccc(F)cc2)cs1	100%	> 12.3 µg/mL	> 12.3 µg/mL	> 12.3 µg/mL	> 12.3 µg/mL	0%	> 12.3 µg/mL
COc1ccc(-c2nc(NC(=O)CSc3ccc(Cl)cc3)sc2C)cc1	100%	3.93 µg/mL (≈ 9.71 µM)	0.41 µg/mL (≈ 1.01 µM)	> 12.1 µg/mL	> 12.1 µg/mL	0%	1.52 µg/mL (≈ 3.76 µM)
COc1ccc(C)c2sc(N(Cc3cccnc3)C(=O)Cc3ccccc3)nc12	0%	3.87 µg/mL (≈ 9.6 µM)	3.83 µg/mL (≈ 9.49 µM)	> 12.1 µg/mL	> 12.1 µg/mL	0%	0.992 µg/mL (≈ 2.46 µM)
O=C(Nc1cccc(-c2ccc3nnc(-c4ccncc4)n3n2)c1)c1ccc2ccccc2n1	0%	> 13.3 µg/mL	0.482 µg/mL (≈ 1.09 µM)	> 13.3 µg/mL	> 13.3 µg/mL	0%	7.48 µg/mL (≈ 16.9 µM)
O=C(COc1ccccc1)NCC(c1ccco1)N1CCN(c2ccc(F)cc2)CC1 (stereo not given)	100%	4.02 µg/mL (≈ 9.49 µM)	> 12.7 µg/mL	> 12.7 µg/mL	> 12.7 µg/mL	0%	4.08 µg/mL (≈ 9.63 µM)
O=C(Nc1cccc(-c2ccc3nnc(-c4cccs4)n3n2)c1)c1c(F)cccc1F	50%	0.481 µg/mL (≈ 1.11 µM)	5.18 µg/mL (≈ 11.9 µM)	> 13 µg/mL	> 13 µg/mL	0%	> 13 µg/mL
Cc1ccc(SCCC(=O)Nc2cc(Cl)cc(Cl)c2)cc1	100%	> 10.2 µg/mL	> 10.2 µg/mL	> 10.2 µg/mL	> 10.2 µg/mL	0%	> 10.2 µg/mL
NS(=O)(=O)c1ccc2nc(NC(=O)CCSc3ccc(Cl)cc3)sc2c1	100%	4.31 µg/mL (≈ 10.1 µM)	> 12.8 µg/mL	> 12.8 µg/mL	> 12.8 µg/mL	0%	> 12.8 µg/mL
COc1cccc(C(=O)Nc2ccc(C)cc2C(=O)c2ccccc2)c1OC	100%	7.21 µg/mL (≈ 19.2 µM)	> 11.3 µg/mL	4.75 µg/mL (≈ 12.6 µM)	> 11.3 µg/mL	0%	3.69 µg/mL (≈ 9.83 µM)
O=C(Nc1cccc(-c2ccc3nnc(-c4cccnc4)n3n2)c1)c1ccco1	100%	> 11.5 µg/mL	1.82 µg/mL (≈ 4.75 µM)	> 11.5 µg/mL	> 11.5 µg/mL	0%	> 11.5 µg/mL
CCOc1ccc2nc(NC(=O)CS(=O)(=O)c3ccc(Cl)cc3)sc2c1	100%	> 12.3 µg/mL	> 12.3 µg/mL	> 12.3 µg/mL	> 12.3 µg/mL	0%	> 12.3 µg/mL
C=CCN(CC=C)S(=O)(=O)c1ccc(C(=O)Nc2nnc(-c3ccc(C)cc3C)o2)cc1	0%	0.988 µg/mL (≈ 2.18 µM)	> 13.6 µg/mL	5.72 µg/mL (≈ 12.7 µM)	4.48 µg/mL (≈ 9.9 µM)	0%	0.583 µg/mL (≈ 1.29 µM)
O=C(CCS(=O)(=O)c1ccc(Cl)cc1)Nc1cccc(-c2nc3ccccc3o2)c1	100%	> 13.2 µg/mL	> 13.2 µg/mL	4.28 µg/mL (≈ 9.71 µM)	> 13.2 µg/mL	0%	> 13.2 µg/mL
Cc1ccc(SCCC(=O)Nc2nc(-c3ccccn3)cs2)cc1	75%	> 10.7 µg/mL	> 10.7 µg/mL	> 10.7 µg/mL	8.21 µg/mL (≈ 23.1 µM)	25%	0.368 µg/mL (≈ 1.03 µM)
Cc1nnc2ccc(-c3ccc(NS(=O)(=O)c4ccc5c(c4)CCCC5)cc3)nn12	100%	4.63 µg/mL (≈ 11 µM)	> 12.6 µg/mL	4.07 µg/mL (≈ 9.71 µM)	> 12.6 µg/mL	0%	4.92 µg/mL (≈ 11.7 µM)
CCSc1nnc2ccc(-c3ccc(CC)cc3)nn12	100%	> 8.53 µg/mL	> 8.53 µg/mL	> 8.53 µg/mL	> 8.53 µg/mL	0%	> 8.53 µg/mL
CCOC(=O)c1ccc(NC(=O)CCSc2ccc(C)cc2)cc1	100%	> 10.3 µg/mL	> 10.3 µg/mL	> 10.3 µg/mL	> 10.3 µg/mL	0%	> 10.3 µg/mL
CNC(=O)c1ccsc1NC(=O)CSc1ccc(Cl)cc1	100%	5.06 µg/mL (≈ 14.8 µM)	> 10.2 µg/mL	> 10.2 µg/mL	> 10.2 µg/mL	0%	4.93 µg/mL (≈ 14.5 µM)
